Results on 31 molecules are retold here after ChEMBL document CHEMBL1122844, “Novel nonnarcotic analgesics with an improved therapeutic ratio. Structure-activity relationships of 8-(methylthio)- and 8-(acylthio)-1,2,3,4,5,6-hexahydro-2,6-methano-3-benzazocines” (J Med Chem, 1985).

Assay [1] concerns Mus musculus. The experiment in a line: Effective dose required to produce analgesic action in mice after peroral administration. The class given is functional. The conditions noted are these: po. Put shortly:
(§1)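 Acetic acid writhing test in mice, 10 per group. Drug given sc or po; sc dosing simultaneous with ip 0.7% AcOH. Starting 15 min after AcOH, writhing observed for 5 min at 15-min intervals, four times in all. A mouse writhing more than once within 5 min counted as having no analgesic effect.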

For assay [2], the system named is Mus musculus. The experiment in a line: Percent analgesic activity in mice after subcutaneous administration at dose 10 mg/kg. In kind it is functional. The method in brief: as §1
Assay [3] is described as follows: Ratio of ED50 with/without Naloxone (0.2 mg/kg) after simultaneous injection of drug. In kind it is organism-based. Put shortly: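 Mouse acetic acid writhing test (ip 0.7% AcOH, 10 mice/group, four 5-min observations at 15-min intervals; more than one writhe in 5 min = no analgesia). ED50 determined with drug alone and with naloxone 0.2 mg/kg injected simultaneously with the drug; value is ratio of ED50 with/without naloxone.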

A further assay concerns the target Opioid receptor (Rattus norvegicus, UniProt P33533+P34975+P33535). Put plainly: Inhibitory activity against opiate receptor in rat using [3H]naloxone as radioligand.
Assay [4] concerns Mus musculus. Put plainly: Percent analgesic activity in mice after peroral administration at dose 20 mg/kg. The class given is functional. The conditions noted are these: route oral. Put shortly:
as §1

Assay [5] deals with Mus musculus. Put plainly: Percent analgesic activity in mice after subcutaneous administration; 20-30%. The class given is functional. Put shortly:
as §1

Assay [6] has as its system Mus musculus. The experiment in a line: Percent analgesic activity in mice after peroral administration at dose 10 mg/kg. The conditions noted are these: route oral. In kind it is functional. The method in brief:
as §1

Each structure is given as a SMILES string.

In the case of `CC(C)=CCN1CC[C@]2(C)c3cc(O)ccc3C[C@H]1[C@H]2C` [(+)-PENTAZOCINE], the 50% effective dose (ED50) (as a rule, the midpoint of the dose-response relation) in the assay with Mus musculus [1] was determined as 1.6 mg/kg. Also, the Analgesic activity in the assay on Mus musculus [2] came out at 20%.
`CC(C)=CCN1CC[C@@]2(C)c3cc(OC(=O)c4ccccc4)ccc3CC1[C@@H]2C`: the median effective dose (ED50) in the assay with Mus musculus [1] turned out to be 2.6 mg/kg.
Same read-out and setting: under `COc1ccc(C(=O)Sc2ccc3c(c2)[C@]2(C)CCN(CCc4ccccc4)C(C3)[C@@H]2C)cc1` stands 5.3 mg/kg; under `C[C@H]1C2Cc3ccc(O)cc3[C@]1(C)CCN2CCc1cccs1`, 0.071 mg/kg.
For the molecule `C[C@H]1C2Cc3ccc(OC(=O)c4ccccc4)cc3[C@]1(C)CCN2C`, in the assay on Mus musculus [1], the 50% effective dose (ED50) is 1.7 mg/kg. In addition, the Ratio in assay [3] amounted to 6.4. Moreover, the IC50 (as a rule, the concentration needed to halve the response being measured) at Opioid receptor worked out at 0.107 µM.
Consider `CCOC(=O)Sc1ccc2c(c1)[C@]1(C)CCN(CCc3ccccc3)C(C2)[C@@H]1C`, for which, in the assay on Mus musculus [1], the ED50 turned out to be 18.5 mg/kg.
Turning to `CC(C)=CCN1CC[C@@]2(C)c3cc(SC(=O)c4ccccc4)ccc3C[C@H]1[C@@H]2C`, in the assay with Mus musculus [2], the Analgesic activity was 20%.
`C[C@H]1[C@H]2Cc3ccc(O)cc3[C@@]1(C)CCN2C`: in the assay with Mus musculus [1], the median effective dose (ED50) turned out to be 0.27 mg/kg.
The same measure, in the same setting: the value for `COc1ccc(C(=O)Sc2ccc3c(c2)[C@]2(C)CCN(C)C(C3)[C@@H]2C)cc1` was 4.8 mg/kg.
In the assay with Mus musculus [1], `C[C@H]1C2Cc3ccc(SC(=O)c4ccccc4)cc3[C@]1(C)CCN2C` registered a median effective dose (ED50) of 1.05 mg/kg. Moreover, the Ratio in assay [3] stood at 1.7. In addition, the IC50 at Opioid receptor stood at 1.53 µM.
As for `C[C@H]1C2Cc3ccc(SC(=O)c4ccc(Cl)cc4)cc3[C@]1(C)CCN2CCc1ccccc1`, the Analgesic activity with Mus musculus [4] was 40%.
For the molecule `C[C@H]1C2Cc3ccc(SC(=O)C(C)(C)C)cc3[C@]1(C)CCN2C`, in the assay with Mus musculus [1], the median effective dose (ED50) worked out at 6.4 mg/kg.
The molecule `C[C@H]1[C@@H]2Cc3ccc(O)cc3[C@]1(C)CCN2C` [METAZOCINE] gave an Analgesic activity in the assay with Mus musculus [5] of 20%.
`C[C@H]1[C@@H]2Cc3ccc(SC(=O)c4ccccc4)cc3[C@]1(C)CCN2C` displayed an Analgesic activity in the assay with Mus musculus [2] of 30%.
Take `CC(C)=CCN1CC[C@@]2(C)c3cc(SC(=O)c4ccc(Cl)cc4)ccc3CC1[C@@H]2C`: it took a dose of 6 mg/kg to reach the 50% effect level in the assay on Mus musculus [1] (ED50).
The same measure, in the same setting: the value for `CC(C)=CCN1CC[C@@]2(C)c3cc(SC(=O)c4ccccc4)ccc3CC1[C@@H]2C` was 4 mg/kg; that for `COc1ccc(C(=O)Sc2ccc3c(c2)[C@]2(C)CCN(CC=C(C)C)C(C3)[C@@H]2C)cc1` was 5.3 mg/kg; that for `C[C@H]1C2Cc3ccc(SC(=O)c4ccccc4)cc3[C@]1(C)CCN2CCc1ccccc1` was 1.7 mg/kg.
Regarding `C[C@H]1C2Cc3ccc(SC(=O)c4ccc(Cl)cc4)cc3[C@]1(C)CCN2C`, the ED50 with Mus musculus [1] worked out at 2.8 mg/kg.
In turn, `C[C@H]1C2Cc3ccc(O)cc3[C@]1(C)CCN2C` registered an ED50 in the assay on Mus musculus [1] of 0.46 mg/kg.
Same read-out and setting: the value for `CC(C)=CCN1CC[C@@]2(C)c3cc(O)ccc3C[C@@H]1[C@@H]2C` was 0.36 mg/kg; that for `C[C@H]1[C@H]2Cc3ccc(SC(=O)c4ccccc4)cc3[C@]1(C)CCN2C` was 1 mg/kg; that for `CC(C)=CCN1CC[C@@]2(C)c3cc(SC(=O)c4ccccc4)ccc3C[C@@H]1[C@@H]2C` was 0.74 mg/kg.
The molecule `C[C@H]1C2Cc3ccc(SC(=O)c4ccccc4)cc3[C@]1(C)CCN2Cc1ccccc1` yielded an Analgesic activity in the assay with Mus musculus [4] of 30%.
On the same count and under the same terms, under `C[C@H]1C2Cc3ccc(SC(=O)c4ccccc4)cc3[C@]1(C)CCN2CCc1cccs1` stands 40%.
`C[C@H]1C2Cc3ccc(SC(=O)C(C)(C)C)cc3[C@]1(C)CCN2CCc1ccccc1` yielded an ED50 in the assay with Mus musculus [1] of 5.2 mg/kg.
On the same count and under the same terms, the value for `CC(=O)Sc1ccc2c(c1)[C@]1(C)CCN(C)C(C2)[C@@H]1C` was 4.5 mg/kg.
The same measure, in the same setting: under `CN1CC[C@]23c4c5ccc(O)c4O[C@H]2[C@@H](O)C=C[C@H]3[C@H]1C5` [MORPHINE] stands 0.52 mg/kg; under `CCC(=O)Sc1ccc2c(c1)[C@]1(C)CCN(CCc3ccccc3)C(C2)[C@@H]1C`, 7 mg/kg; under `C[C@H]1C2Cc3ccc(O)cc3[C@@]1(C)CCN2CCc1ccccc1`, 0.135 mg/kg.
On to `CC(C)=CCN1CC[C@@]2(C)c3cc(SC(=O)C(C)(C)C)ccc3CC1[C@@H]2C`, for which the Analgesic activity with Mus musculus [6] came out at 50%.
